Source: ChEMBL document CHEMBL4359870, “Identification of a new family of pyrazolo[3,4-d]pyrimidine derivatives as multitarget Fyn-Blk-Lyn inhibitors active on B- and T-lymphoma cell lines” (Eur J Med Chem, 2019)
In brackets after ≈: the same amount, converted by molar mass. Activity calls are given as the source filed them. No cut-off for these calls is given here.

Target: Tyrosine-protein kinase Fyn (Homo sapiens, UniProt P06241)
Experiment: Inhibition of recombinant full length N-terminal His6 tagged human FYN expressed in baculovirus infected sf21 cells using KVEKIGEGTYGVVYK as substrate in presence of [gamma33P]ATP by scintillation counting method
Details: not given
Method in brief: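 Fyn radiometric assay with 250 µM Src-peptide, 100 µM ATP plus γ-33P ATP, 0.00087% NP-40, 10-50 ng enzyme, 10% DMSO, 30 °C for 10 min. ID50 taken from velocity fits. Ki derived assuming ATP-competitive binding, with ATP Km 102 µM.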

Tyrosine-protein kinase Fyn, sequence (P06241 whole entry): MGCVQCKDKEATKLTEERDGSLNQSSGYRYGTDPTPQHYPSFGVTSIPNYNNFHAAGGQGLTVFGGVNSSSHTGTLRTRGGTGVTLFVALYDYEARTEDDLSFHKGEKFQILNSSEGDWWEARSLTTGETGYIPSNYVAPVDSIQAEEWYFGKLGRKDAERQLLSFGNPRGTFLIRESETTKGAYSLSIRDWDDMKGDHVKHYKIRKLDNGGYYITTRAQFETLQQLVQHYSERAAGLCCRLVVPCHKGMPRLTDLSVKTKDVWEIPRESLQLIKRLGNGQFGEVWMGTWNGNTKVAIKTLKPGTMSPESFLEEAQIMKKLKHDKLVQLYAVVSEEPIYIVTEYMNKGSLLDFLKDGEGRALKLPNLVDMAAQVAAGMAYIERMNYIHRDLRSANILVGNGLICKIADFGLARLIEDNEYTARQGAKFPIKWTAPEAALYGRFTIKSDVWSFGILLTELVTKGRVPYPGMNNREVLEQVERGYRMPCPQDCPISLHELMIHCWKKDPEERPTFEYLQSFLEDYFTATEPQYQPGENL

Ki [µM]	Structure (SMILES)
0.16	Nc1ncnc2c1c(-c1ccc(Cl)cc1)nn2CC(Cl)c1ccccc1 (configuration not stated)
0.12	Nc1ncnc2c1c(-c1ccc(CO)cc1)nn2CC(Cl)c1ccccc1 (racemic)

Target: Tyrosine-protein kinase Lyn (Homo sapiens, UniProt P07948)
Sequence (P07948 whole entry): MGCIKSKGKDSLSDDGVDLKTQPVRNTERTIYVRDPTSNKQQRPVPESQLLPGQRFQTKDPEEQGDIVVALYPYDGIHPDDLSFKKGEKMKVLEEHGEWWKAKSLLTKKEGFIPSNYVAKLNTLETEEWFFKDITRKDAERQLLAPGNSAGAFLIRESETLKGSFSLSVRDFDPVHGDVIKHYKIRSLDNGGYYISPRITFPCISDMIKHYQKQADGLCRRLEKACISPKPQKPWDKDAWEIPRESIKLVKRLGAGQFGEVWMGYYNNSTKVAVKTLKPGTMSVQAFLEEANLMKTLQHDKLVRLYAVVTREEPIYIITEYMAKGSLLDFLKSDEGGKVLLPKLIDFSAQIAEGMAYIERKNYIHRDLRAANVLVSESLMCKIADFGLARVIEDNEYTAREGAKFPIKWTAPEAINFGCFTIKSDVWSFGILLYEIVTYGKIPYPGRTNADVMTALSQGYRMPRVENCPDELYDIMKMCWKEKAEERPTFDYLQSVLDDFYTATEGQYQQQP
Experiment: Inhibition of LYN (unknown origin) using KVEKIGEGTYGVVYK as substrate in presence of [gamma33P]ATP as substrate in presence of [gamma33P]ATP by scintillation counting method
Details: not given
Method in brief: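 Lyn radiometric assay with 200 µM Src-peptide, 40 µM ATP plus γ-33P ATP, 0.0013% NP-40, 10-50 ng enzyme, 10% DMSO, 30 °C for 10 min. ID50 taken from velocity fits. Ki derived assuming ATP-competitive binding, with ATP Km 39.9 µM.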

Ki [µM]	Structure (SMILES)
0.19	Nc1ncnc2c1c(-c1ccc(Cl)cc1)nn2CC(Cl)c1ccccc1 (configuration not stated)
0.19	Nc1ncnc2c1c(-c1ccc(CO)cc1)nn2CC(Cl)c1ccccc1 (racemic)

Target: Tyrosine-protein kinase Blk (Homo sapiens, UniProt P51451)
Sequence (P51451 whole entry): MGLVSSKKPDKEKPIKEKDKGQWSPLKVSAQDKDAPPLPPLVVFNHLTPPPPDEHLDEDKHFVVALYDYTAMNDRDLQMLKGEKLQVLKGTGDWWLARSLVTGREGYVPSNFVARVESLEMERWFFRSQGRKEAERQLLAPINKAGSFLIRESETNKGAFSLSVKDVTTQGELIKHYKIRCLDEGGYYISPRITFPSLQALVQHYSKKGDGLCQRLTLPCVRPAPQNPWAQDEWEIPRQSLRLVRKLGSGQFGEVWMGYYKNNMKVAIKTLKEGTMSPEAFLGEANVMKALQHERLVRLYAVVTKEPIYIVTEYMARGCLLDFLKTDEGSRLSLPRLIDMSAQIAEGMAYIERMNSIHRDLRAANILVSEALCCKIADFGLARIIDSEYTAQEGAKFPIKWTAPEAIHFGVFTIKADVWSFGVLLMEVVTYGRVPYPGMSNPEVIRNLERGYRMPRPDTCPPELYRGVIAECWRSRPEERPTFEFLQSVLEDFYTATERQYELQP
Experiment: Inhibition of BLK (unknown origin) using KVEKIGEGTYGVVYK as substrate in presence of [gamma33P]ATP as substrate in presence of [gamma33P]ATP by scintillation counting method
Details: not given

Ki [µM]	Structure (SMILES)
0.19	Nc1ncnc2c1c(-c1ccc(Cl)cc1)nn2CC(Cl)c1ccccc1 (configuration not stated)

Tested on: DOHH-2
Experiment: Antiproliferative activity against human DOHH2 cells assessed as reduction in cell viability after 72 hrs by MTT assay
Details: DOHH-2, 72 h

Structure (SMILES)	IC50 [µM]
Nc1ncnc2c1c(-c1ccc(Cl)cc1)nn2CC(Cl)c1ccccc1 (configuration not stated)	11.4
Cc1ccc(-c2nn(CC(Cl)c3ccccc3)c3ncnc(N)c23)cc1 (configuration not stated)	11.8
Cc1ccc(-c2nn(CCc3ccccc3)c3ncnc(N)c23)cc1	9.74
Nc1ncnc2c1c(-c1ccc(Cl)cc1)nn2CCc1ccccc1	11.8
Nc1ncnc2c1c(-c1ccccc1Cl)nn2CC(Cl)c1ccccc1 (racemic)	26.6
Nc1ncnc2c1c(-c1ccc(Br)cc1)nn2CC(Cl)c1ccccc1 (racemic)	11
Nc1ncnc2c1c(-c1ccc(CO)cc1)nn2CC(Cl)c1ccccc1 (racemic)	2.44

Tested on: Farage
Experiment: Antiproliferative activity against human Farage cells assessed as reduction in cell viability after 72 hrs by MTT assay
Details: not given

Structure (SMILES)	IC50 [µM]
Nc1ncnc2c1c(-c1ccc(Cl)cc1)nn2CC(Cl)c1ccccc1 (configuration not stated)	14.9
Cc1ccc(-c2nn(CC(Cl)c3ccccc3)c3ncnc(N)c23)cc1 (configuration not stated)	19.2
Cc1ccc(-c2nn(CCc3ccccc3)c3ncnc(N)c23)cc1	16
Nc1ncnc2c1c(-c1ccc(Cl)cc1)nn2CCc1ccccc1	18.6
Nc1ncnc2c1c(-c1ccccc1Cl)nn2CC(Cl)c1ccccc1 (racemic)	51.5
Nc1ncnc2c1c(-c1ccc(Br)cc1)nn2CC(Cl)c1ccccc1 (racemic)	13.6
Nc1ncnc2c1c(-c1ccc(CO)cc1)nn2CC(Cl)c1ccccc1 (racemic)	7.02

Tested on: SU-DHL-8
Experiment: Antiproliferative activity against human SUDHL8 cells assessed as reduction in cell viability after 72 hrs by MTT assay
Details: SU-DHL-8, 72 h

Structure (SMILES)	IC50 [µM]
Cc1ccc(-c2nn(CCc3ccccc3)c3ncnc(N)c23)cc1	37
Nc1ncnc2c1c(-c1ccc(Cl)cc1)nn2CCc1ccccc1	36
Nc1ncnc2c1c(-c1ccccc1Cl)nn2CC(Cl)c1ccccc1 (racemic)	18.4
Nc1ncnc2c1c(-c1ccc(CO)cc1)nn2CC(Cl)c1ccccc1 (racemic)	6.14

Further lines, results first:

IC50 [µM]	Structure (SMILES)
8.87	Nc1ncnc2c1c(-c1ccc(Cl)cc1)nn2CC(Cl)c1ccccc1 (configuration not stated)
12.1	Cc1ccc(-c2nn(CC(Cl)c3ccccc3)c3ncnc(N)c23)cc1 (configuration not stated)
11.8	Nc1ncnc2c1c(-c1ccc(Br)cc1)nn2CC(Cl)c1ccccc1 (racemic)

Tested on: SU-DHL-6
Experiment: Antiproliferative activity against human SUDHL6 cells assessed as reduction in cell viability after 72 hrs by MTT assay
Details: SU-DHL-6, 72 h

Structure (SMILES)	IC50 [µM]
Cc1ccc(-c2nn(CCc3ccccc3)c3ncnc(N)c23)cc1	> 100
Nc1ncnc2c1c(-c1ccc(Cl)cc1)nn2CCc1ccccc1	> 100
Nc1ncnc2c1c(-c1ccccc1Cl)nn2CC(Cl)c1ccccc1 (racemic)	> 100
Nc1ncnc2c1c(-c1ccc(CO)cc1)nn2CC(Cl)c1ccccc1 (racemic)	9.29

Next, values leading:

IC50 [µM]	Structure (SMILES)
21.5	Nc1ncnc2c1c(-c1ccc(Cl)cc1)nn2CC(Cl)c1ccccc1 (configuration not stated)
23.4	Cc1ccc(-c2nn(CC(Cl)c3ccccc3)c3ncnc(N)c23)cc1 (configuration not stated)
45.6	Nc1ncnc2c1c(-c1ccc(Br)cc1)nn2CC(Cl)c1ccccc1 (racemic)

Tested on: HuT78
Experiment: Antiproliferative activity against human HUT78 cells assessed as reduction in cell viability after 72 hrs by MTT assay
Details: HuT78, 72 h

Structure (SMILES)	IC50 [µM]
Nc1ncnc2c1c(-c1ccc(Cl)cc1)nn2CC(Cl)c1ccccc1 (configuration not stated)	> 100
Cc1ccc(-c2nn(CC(Cl)c3ccccc3)c3ncnc(N)c23)cc1 (configuration not stated)	11.1
Cc1ccc(-c2nn(CCc3ccccc3)c3ncnc(N)c23)cc1	> 100
Nc1ncnc2c1c(-c1ccc(Cl)cc1)nn2CCc1ccccc1	> 100
Nc1ncnc2c1c(-c1ccccc1Cl)nn2CC(Cl)c1ccccc1 (racemic)	> 100
Nc1ncnc2c1c(-c1ccc(Br)cc1)nn2CC(Cl)c1ccccc1 (racemic)	21.1
Nc1ncnc2c1c(-c1ccc(CO)cc1)nn2CC(Cl)c1ccccc1 (racemic)	4.5

Tested on: FEPD
Experiment: Antiproliferative activity against human FEPD cells assessed as reduction in cell viability after 72 hrs by MTT assay
Details: not given

Structure (SMILES)	IC50 [µM]
Nc1ncnc2c1c(-c1ccc(Cl)cc1)nn2CC(Cl)c1ccccc1 (configuration not stated)	15.8
Cc1ccc(-c2nn(CC(Cl)c3ccccc3)c3ncnc(N)c23)cc1 (configuration not stated)	> 100
Cc1ccc(-c2nn(CCc3ccccc3)c3ncnc(N)c23)cc1	21.5
Nc1ncnc2c1c(-c1ccc(Cl)cc1)nn2CCc1ccccc1	31.1
Nc1ncnc2c1c(-c1ccccc1Cl)nn2CC(Cl)c1ccccc1 (racemic)	38.9
Nc1ncnc2c1c(-c1ccc(Br)cc1)nn2CC(Cl)c1ccccc1 (racemic)	21.7
Nc1ncnc2c1c(-c1ccc(CO)cc1)nn2CC(Cl)c1ccccc1 (racemic)	10.8

Tested on: H9
Experiment: Antiproliferative activity against human H9 cells assessed as reduction in cell viability after 72 hrs by MTT assay
Details: H9, 72 h

Structure (SMILES)	IC50 [µM]
Nc1ncnc2c1c(-c1ccc(Cl)cc1)nn2CC(Cl)c1ccccc1 (configuration not stated)	13.6
Cc1ccc(-c2nn(CC(Cl)c3ccccc3)c3ncnc(N)c23)cc1 (configuration not stated)	> 100
Cc1ccc(-c2nn(CCc3ccccc3)c3ncnc(N)c23)cc1	> 100
Nc1ncnc2c1c(-c1ccc(Cl)cc1)nn2CCc1ccccc1	> 100
Nc1ncnc2c1c(-c1ccccc1Cl)nn2CC(Cl)c1ccccc1 (racemic)	38.9
Nc1ncnc2c1c(-c1ccc(Br)cc1)nn2CC(Cl)c1ccccc1 (racemic)	21.7
Nc1ncnc2c1c(-c1ccc(CO)cc1)nn2CC(Cl)c1ccccc1 (racemic)	3.42

Tested on: HH
Experiment: Antiproliferative activity against human HH cells assessed as reduction in cell viability after 72 hrs by MTT assay
Details: not given

Structure (SMILES)	IC50 [µM]
Nc1ncnc2c1c(-c1ccc(Cl)cc1)nn2CC(Cl)c1ccccc1 (configuration not stated)	13.9
Cc1ccc(-c2nn(CC(Cl)c3ccccc3)c3ncnc(N)c23)cc1 (configuration not stated)	14.8
Cc1ccc(-c2nn(CCc3ccccc3)c3ncnc(N)c23)cc1	17.3
Nc1ncnc2c1c(-c1ccc(Cl)cc1)nn2CCc1ccccc1	18.2
Nc1ncnc2c1c(-c1ccccc1Cl)nn2CC(Cl)c1ccccc1 (racemic)	> 100
Nc1ncnc2c1c(-c1ccc(Br)cc1)nn2CC(Cl)c1ccccc1 (racemic)	12.4
Nc1ncnc2c1c(-c1ccc(CO)cc1)nn2CC(Cl)c1ccccc1 (racemic)	2.4

Tested on: FEPD
Experiment: Induction of cell cycle arrest in human FEPD cells assessed as accumulation at sub-G0 phase at 5 to 10 uM after 72 hrs by 7AAD staining based assay
Format: functional
Details: not given

Structure (SMILES)	Activity
Nc1ncnc2c1c(-c1ccc(CO)cc1)nn2CC(Cl)c1ccccc1 (racemic)	Active

Tested on: HuT78
Experiment: Induction of cell cycle arrest in human HUT78 cells assessed as accumulation at sub-G0 phase at 5 to 10 uM after 72 hrs by 7AAD staining based assay
Format: functional
Details: not given

Structure (SMILES)	Activity
Nc1ncnc2c1c(-c1ccc(CO)cc1)nn2CC(Cl)c1ccccc1 (racemic)	Active

Tested on: SU-DHL-8
Experiment: Induction of cell cycle arrest in human SUDHL8 cells assessed as accumulation at sub-G0 phase at 5 to 10 uM after 72 hrs by 7AAD staining based assay
Format: functional
Details: not given

Structure (SMILES)	Activity
Nc1ncnc2c1c(-c1ccc(CO)cc1)nn2CC(Cl)c1ccccc1 (racemic)	Active

Tested on: not listed separately
Experiment: Aqueous solubility of compound at 1 mg after 24 hrs by LC-MS/MS analysis
Format: physicochemical
Details: water
Method in brief: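 Solid compound (1 mg) shaken in 1 mL water at 20 °C for 24 h, then filtered through 0.45 µm nylon. Dissolved concentration measured by LC-MS-MS against a methanol calibration curve, in triplicate. Mean of at least three experiments.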

solubility at 24 h [µg/mL]	Structure (SMILES)
0.01 (≈ 0.026 µM)	Nc1ncnc2c1c(-c1ccc(Cl)cc1)nn2CC(Cl)c1ccccc1 (configuration not stated)
0.09 (≈ 0.237 µM)	Nc1ncnc2c1c(-c1ccc(CO)cc1)nn2CC(Cl)c1ccccc1 (racemic)

Tested on: not listed separately
Experiment: Metabolic stability in human liver microsomes assessed as compound remaining at 50 uM after 1 hr by UV/LC-MS analysis relative to control
Format: ADME, Microsome
Details: read-out: Stability
Method in brief: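 Human liver microsomes at 0.2 mg/mL with NADPH regenerating system, compound at 50 µM in pH 7.4 25 mM phosphate buffer, 37 °C for 1 h. Quenched with acetonitrile, then supernatant dried and taken up in methanol. Unmetabolized percentage measured by UV/LC-MS. Mean of at least three experiments.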

remaining at 1 h, 50 µM [%]	Structure (SMILES)
85.2	Nc1ncnc2c1c(-c1ccc(Cl)cc1)nn2CC(Cl)c1ccccc1 (configuration not stated)
85	Nc1ncnc2c1c(-c1ccc(CO)cc1)nn2CC(Cl)c1ccccc1 (racemic)

Tested on: not listed separately
Experiment: Apparent permeability of compound at 500 uM after 5 hrs by UV/LC-MS analysis based GI-PAMPA assay
Format: ADME
Details: not given
Method in brief: (§1)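 GI-PAMPA run with donor compound at 500 µM final, diluted from 1 mM DMSO into pH 7.4 25.0 mM phosphate buffer. Filter coated with 1% (w/v) phosphatidylcholine in dodecane. Acceptor was 50% v/v DMSO/phosphate buffer. Incubated 5 h at r.t. with gentle shaking. Donor and acceptor wells quantified by UV/LC-MS peak area. Papp and membrane retention calculated by equation, in triplicate.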

Papp at 5 h, 500 µM [×10⁻⁶ cm/s]	Structure (SMILES)
9.95	Nc1ncnc2c1c(-c1ccc(Cl)cc1)nn2CC(Cl)c1ccccc1 (configuration not stated)
10.8	Nc1ncnc2c1c(-c1ccc(CO)cc1)nn2CC(Cl)c1ccccc1 (racemic)

Tested on: not listed separately
Experiment: Membrane retention of compound at 500 uM after 5 hrs by UV/LC-MS analysis based GI-PAMPA assay relative to control
Format: ADME
Details: not given
Method in brief: as §1

R% [%]	Structure (SMILES)
70.4	Nc1ncnc2c1c(-c1ccc(Cl)cc1)nn2CC(Cl)c1ccccc1 (configuration not stated)
15.2	Nc1ncnc2c1c(-c1ccc(CO)cc1)nn2CC(Cl)c1ccccc1 (racemic)
